# Experimental data reported in ChEMBL document CHEMBL2203006, “Design, synthesis and pharmacological evaluation of 4-(piperazin-1-yl methyl)-N₁-arylsulfonyl indole derivatives as 5-HT₆ receptor ligands” (Bioorg Med Chem Lett, 2012).
# The source made the active and inactive calls. No cut-off for these calls is given here.
# What was measured:
# [1] = AUCt in Wistar rat at 10 mg/kg, po; assay type: ADME, organism-based; design: dose 10 mg/kg, route oral; conditions: plasma
# Outline: (§1)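 Fasted male Wistar rats were dosed orally at 10 mg/kg in water for injection (10 mL/kg). Parameters come from the plasma concentration-time profile.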
# [2] = Oral bioavailability in Wistar rat at 10 mg/kg; assay type: ADME, organism-based; conditions: in vivo; outline: as §1
# [3] = Tmax in Wistar rat at 10 mg/kg, po; assay type: ADME, organism-based; design: dose 10 mg/kg, route oral; conditions: in vivo; outline: as §1
# [4] = Cmax in Wistar rat at 10 mg/kg, po; assay type: ADME, organism-based; design: dose 10 mg/kg, route oral; conditions: in vivo; outline: as §1
# [5] = Clearance in Wistar rat at 5 to 10 mg/kg, iv; assay type: ADME, organism-based; design: dose 5-10 mg/kg, route intravenous; conditions: in vivo
# Outline: (§2)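 Fasted male Wistar rats were dosed intravenously in water for injection at 2 mL/kg. Parameters come from the plasma profile.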
# [6] = Apparent volume of distribution in Wistar rat at 5 to 10 mg/kg, iv; assay type: ADME, organism-based; design: dose 5-10 mg/kg, route intravenous; conditions: in vivo, read-out: Vz; outline: as §2
# [7] = Half life in Wistar rat at 5 to 10 mg/kg, iv; assay type: ADME, organism-based; design: dose 5-10 mg/kg, route intravenous; conditions: in vivo; outline: as §2
# [8] = Drug metabolism in Wistar rat liver microsomes at 2.5 uM after 0.5 hrs; assay type: ADME, Microsome; conditions: read-out: Drug metabolism
# [9] = Drug metabolism in human liver microsomes at 2.5 uM after 0.5 hrs; assay type: ADME, Microsome; conditions: read-out: Drug metabolism
# Cytochrome P450 2D6 = Cytochrome P450 2D6 (Homo sapiens, UniProt P10635); assay: Inhibition of CYP2D6 in human liver microsomes using dextromethorphan as substrate after 10 mins in presence of NADPH; assay type: ADME, Microsome
# Cytochrome P450 3A4 = Cytochrome P450 3A4 (Homo sapiens, UniProt P08684); assay: Inhibition of CYP3A4 in human liver microsomes using midazolam as substrate after 5 mins in presence of NADPH; assay type: ADME, Microsome
# hERG (KCNH2) = hERG (KCNH2) (Homo sapiens, UniProt Q12809); assay: Inhibition of human ERG at 1 uM by radioligand displacement assay
# Sequence of hERG (KCNH2) (Q12809 whole entry): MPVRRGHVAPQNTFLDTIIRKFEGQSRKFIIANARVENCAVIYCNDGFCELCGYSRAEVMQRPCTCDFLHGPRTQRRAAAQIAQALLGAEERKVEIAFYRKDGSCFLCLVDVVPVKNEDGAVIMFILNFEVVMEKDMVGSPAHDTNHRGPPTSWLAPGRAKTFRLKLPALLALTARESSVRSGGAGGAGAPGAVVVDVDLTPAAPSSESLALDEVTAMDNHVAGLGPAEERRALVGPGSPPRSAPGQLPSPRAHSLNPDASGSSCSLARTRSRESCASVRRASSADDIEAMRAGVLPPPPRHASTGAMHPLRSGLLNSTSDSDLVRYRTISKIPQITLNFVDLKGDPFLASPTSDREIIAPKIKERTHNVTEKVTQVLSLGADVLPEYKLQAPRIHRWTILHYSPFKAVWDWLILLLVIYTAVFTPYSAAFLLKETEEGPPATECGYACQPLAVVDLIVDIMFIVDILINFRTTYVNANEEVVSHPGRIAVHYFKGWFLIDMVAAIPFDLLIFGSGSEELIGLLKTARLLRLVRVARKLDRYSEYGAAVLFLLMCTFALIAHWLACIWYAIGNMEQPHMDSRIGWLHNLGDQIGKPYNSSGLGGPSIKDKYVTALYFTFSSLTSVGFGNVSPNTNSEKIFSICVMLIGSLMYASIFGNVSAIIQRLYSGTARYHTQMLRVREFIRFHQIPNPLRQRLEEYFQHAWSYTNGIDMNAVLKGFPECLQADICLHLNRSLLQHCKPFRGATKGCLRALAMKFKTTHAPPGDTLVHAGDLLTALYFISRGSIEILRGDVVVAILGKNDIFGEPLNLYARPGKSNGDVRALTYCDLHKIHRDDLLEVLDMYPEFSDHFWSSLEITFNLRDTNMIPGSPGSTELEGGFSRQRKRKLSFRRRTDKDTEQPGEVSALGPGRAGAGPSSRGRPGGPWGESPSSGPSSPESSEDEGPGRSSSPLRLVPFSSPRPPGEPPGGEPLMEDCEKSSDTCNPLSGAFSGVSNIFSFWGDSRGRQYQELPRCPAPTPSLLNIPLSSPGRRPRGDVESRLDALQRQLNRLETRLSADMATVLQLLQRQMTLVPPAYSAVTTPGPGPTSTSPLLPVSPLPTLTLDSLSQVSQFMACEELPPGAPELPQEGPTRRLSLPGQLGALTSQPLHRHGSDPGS
# Outline: (§3)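 Single-concentration screen at 1 µM. Percent inhibition was measured by competitive displacement of each target's radioligand.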
# [10] = biological target: Sodium-dependent serotonin transporter (Homo sapiens) (UniProt P31645); assay: Inhibition of SERT at 1 uM by radioligand displacement assay; outline: as §3
# Sequence of Sodium-dependent serotonin transporter (Homo sapiens) (P31645 whole entry, looked up): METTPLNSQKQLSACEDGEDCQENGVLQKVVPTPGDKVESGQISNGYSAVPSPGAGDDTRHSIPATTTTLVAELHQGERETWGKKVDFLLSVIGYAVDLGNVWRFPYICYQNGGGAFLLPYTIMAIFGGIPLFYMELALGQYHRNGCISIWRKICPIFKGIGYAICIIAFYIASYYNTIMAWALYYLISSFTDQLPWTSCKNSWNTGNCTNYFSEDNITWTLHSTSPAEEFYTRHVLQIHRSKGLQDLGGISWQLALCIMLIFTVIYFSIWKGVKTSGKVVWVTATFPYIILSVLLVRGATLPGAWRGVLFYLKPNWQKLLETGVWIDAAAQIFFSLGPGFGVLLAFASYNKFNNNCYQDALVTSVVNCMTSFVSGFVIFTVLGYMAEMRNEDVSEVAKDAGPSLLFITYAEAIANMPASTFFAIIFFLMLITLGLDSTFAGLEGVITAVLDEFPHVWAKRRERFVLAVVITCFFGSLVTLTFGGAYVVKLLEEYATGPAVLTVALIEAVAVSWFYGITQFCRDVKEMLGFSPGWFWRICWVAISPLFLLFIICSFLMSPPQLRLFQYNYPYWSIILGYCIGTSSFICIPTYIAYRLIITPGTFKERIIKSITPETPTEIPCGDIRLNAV
# [11] = biological target: Histamine H1 receptor (Homo sapiens) (UniProt P35367); assay: Inhibition of histamine H1 receptor at 1 uM by radioligand displacement assay; outline: as §3
# Sequence of Histamine H1 receptor (Homo sapiens) (P35367 whole entry): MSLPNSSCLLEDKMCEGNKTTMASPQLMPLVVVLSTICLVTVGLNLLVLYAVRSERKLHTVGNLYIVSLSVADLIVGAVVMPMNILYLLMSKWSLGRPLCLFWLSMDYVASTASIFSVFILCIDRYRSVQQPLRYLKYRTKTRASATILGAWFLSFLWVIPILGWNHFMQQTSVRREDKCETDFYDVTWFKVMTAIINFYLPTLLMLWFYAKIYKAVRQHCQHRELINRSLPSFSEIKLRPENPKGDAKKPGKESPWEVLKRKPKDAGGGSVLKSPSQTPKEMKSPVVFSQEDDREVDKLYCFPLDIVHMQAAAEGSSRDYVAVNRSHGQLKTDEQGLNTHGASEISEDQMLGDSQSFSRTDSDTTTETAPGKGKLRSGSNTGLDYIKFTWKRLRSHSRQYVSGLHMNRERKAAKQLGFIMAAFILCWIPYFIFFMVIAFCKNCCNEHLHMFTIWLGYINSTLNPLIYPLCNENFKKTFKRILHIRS
# [12] = biological target: Sodium-dependent noradrenaline transporter (Homo sapiens) (UniProt P23975); assay: Inhibition of NET at 1 uM by radioligand displacement assay; outline: as §3
# [13] = biological target: D(3) dopamine receptor (Homo sapiens) (UniProt P35462); assay: Inhibition of dopamine D3 receptor at 1 uM by radioligand displacement assay; outline: as §3
# Sequence of D(3) dopamine receptor (Homo sapiens) (P35462 whole entry): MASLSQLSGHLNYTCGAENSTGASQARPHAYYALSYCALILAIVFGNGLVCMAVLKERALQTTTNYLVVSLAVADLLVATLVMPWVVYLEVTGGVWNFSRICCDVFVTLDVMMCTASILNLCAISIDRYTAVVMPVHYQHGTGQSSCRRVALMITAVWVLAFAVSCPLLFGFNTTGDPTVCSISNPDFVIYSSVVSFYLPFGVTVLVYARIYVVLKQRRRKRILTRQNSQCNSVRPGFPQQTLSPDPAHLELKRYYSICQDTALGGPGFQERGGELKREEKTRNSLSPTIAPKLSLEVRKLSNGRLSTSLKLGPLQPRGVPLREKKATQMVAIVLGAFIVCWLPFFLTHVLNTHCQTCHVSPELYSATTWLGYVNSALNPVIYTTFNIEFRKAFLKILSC
# [14] = biological target: Sodium-dependent dopamine transporter (Homo sapiens) (UniProt Q01959); assay: Inhibition of DAT at 1 uM by radioligand displacement assay; outline: as §3
# Sequence of Sodium-dependent dopamine transporter (Homo sapiens) (Q01959 whole entry): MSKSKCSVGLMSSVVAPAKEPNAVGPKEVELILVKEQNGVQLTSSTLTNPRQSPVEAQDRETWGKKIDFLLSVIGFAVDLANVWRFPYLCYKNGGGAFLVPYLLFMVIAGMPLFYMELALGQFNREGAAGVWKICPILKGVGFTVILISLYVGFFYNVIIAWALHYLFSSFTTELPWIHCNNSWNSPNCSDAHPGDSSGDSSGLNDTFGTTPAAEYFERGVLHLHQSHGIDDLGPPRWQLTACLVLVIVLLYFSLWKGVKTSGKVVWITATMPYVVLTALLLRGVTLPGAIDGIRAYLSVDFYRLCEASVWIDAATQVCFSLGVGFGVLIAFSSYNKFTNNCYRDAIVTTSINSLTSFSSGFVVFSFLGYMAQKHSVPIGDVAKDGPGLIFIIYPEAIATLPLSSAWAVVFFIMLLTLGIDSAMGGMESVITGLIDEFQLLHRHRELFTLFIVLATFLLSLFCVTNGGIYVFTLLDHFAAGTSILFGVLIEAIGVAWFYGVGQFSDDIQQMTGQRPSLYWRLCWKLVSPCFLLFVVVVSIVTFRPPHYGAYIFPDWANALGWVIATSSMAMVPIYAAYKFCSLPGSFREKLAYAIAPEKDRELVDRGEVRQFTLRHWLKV
# [15] = biological target: D(2) dopamine receptor (Homo sapiens) (UniProt P14416); assay: Inhibition of dopamine D2 receptor at 1 uM by radioligand displacement assay; outline: as §3
# Sequence of D(2) dopamine receptor (Homo sapiens) (P14416 whole entry): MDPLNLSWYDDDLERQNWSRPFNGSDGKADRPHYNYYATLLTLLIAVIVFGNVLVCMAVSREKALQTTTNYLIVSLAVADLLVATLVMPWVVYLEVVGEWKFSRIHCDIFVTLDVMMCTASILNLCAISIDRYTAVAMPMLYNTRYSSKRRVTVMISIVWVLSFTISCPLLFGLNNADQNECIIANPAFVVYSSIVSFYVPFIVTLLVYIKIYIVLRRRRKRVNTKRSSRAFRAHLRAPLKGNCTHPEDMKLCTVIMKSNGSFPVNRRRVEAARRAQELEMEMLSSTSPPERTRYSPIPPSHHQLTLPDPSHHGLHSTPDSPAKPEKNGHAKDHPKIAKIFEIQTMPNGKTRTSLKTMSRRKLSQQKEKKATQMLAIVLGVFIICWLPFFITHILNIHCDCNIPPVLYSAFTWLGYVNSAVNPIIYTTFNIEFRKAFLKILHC
# [16] = biological target: T1, 5-hydroxytryptamine receptor 3A (Homo sapiens) (UniProt P46098); assay: Inhibition of 5HT3 receptor at 1 uM by radioligand displacement assay; outline: as §3
# T1 sequence (whole entry): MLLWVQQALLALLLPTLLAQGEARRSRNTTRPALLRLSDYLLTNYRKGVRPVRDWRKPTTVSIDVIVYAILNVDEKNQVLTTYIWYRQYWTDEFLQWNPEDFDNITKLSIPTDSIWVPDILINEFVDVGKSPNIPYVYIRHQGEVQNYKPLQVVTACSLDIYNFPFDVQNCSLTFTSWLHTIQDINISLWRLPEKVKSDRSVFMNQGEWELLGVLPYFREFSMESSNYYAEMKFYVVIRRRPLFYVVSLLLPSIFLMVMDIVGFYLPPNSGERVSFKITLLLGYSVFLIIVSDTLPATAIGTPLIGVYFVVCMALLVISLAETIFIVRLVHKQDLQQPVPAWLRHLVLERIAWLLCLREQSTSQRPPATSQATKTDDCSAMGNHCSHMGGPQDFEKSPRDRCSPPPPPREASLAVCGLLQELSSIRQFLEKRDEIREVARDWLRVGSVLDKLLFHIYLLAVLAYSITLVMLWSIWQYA
# [17] = biological target: 5-hydroxytryptamine receptor 2A (Homo sapiens) (UniProt P28223); assay: Inhibition of 5HT2A receptor at 1 uM by radioligand displacement assay; outline: as §3
# Sequence of 5-hydroxytryptamine receptor 2A (Homo sapiens) (P28223 whole entry): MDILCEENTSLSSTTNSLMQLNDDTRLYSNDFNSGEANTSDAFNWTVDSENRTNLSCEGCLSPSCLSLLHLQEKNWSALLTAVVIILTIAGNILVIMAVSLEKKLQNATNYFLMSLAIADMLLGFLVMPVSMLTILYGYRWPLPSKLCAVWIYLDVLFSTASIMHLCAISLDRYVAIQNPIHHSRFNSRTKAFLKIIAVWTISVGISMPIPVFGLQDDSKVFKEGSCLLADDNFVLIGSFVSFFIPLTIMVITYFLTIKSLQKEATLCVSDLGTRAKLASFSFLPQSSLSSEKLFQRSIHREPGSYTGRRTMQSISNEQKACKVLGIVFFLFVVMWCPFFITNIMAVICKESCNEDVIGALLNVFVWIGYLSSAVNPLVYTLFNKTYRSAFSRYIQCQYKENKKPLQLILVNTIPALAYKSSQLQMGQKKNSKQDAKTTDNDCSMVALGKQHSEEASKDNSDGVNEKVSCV
# [18] = biological target: T2, 5-hydroxytryptamine receptor 6 (Homo sapiens, UniProt P50406); assay: Antagonist activity at recombinant human 5HT6 receptor expressed in CHO cells assessed as inhibition of 5HT-stimulated cAMP accumulation after 4 hrs by luciferase reporter gene assay relative to control; assay type: functional, cell-based
# T2 sequence (P50406 whole entry): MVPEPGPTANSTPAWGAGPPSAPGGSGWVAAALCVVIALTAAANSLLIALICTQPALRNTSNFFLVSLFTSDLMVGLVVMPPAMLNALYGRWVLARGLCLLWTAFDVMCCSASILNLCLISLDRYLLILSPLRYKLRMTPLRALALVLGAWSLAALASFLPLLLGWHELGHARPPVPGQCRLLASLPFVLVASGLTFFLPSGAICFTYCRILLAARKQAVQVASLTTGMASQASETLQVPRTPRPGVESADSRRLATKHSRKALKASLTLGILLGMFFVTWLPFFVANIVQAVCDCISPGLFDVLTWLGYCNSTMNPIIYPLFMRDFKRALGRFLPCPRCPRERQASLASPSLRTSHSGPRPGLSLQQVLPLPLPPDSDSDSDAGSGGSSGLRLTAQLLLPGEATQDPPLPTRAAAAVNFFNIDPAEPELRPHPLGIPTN
# [19] = biological target: T2, 5-hydroxytryptamine receptor 6; assay: Antagonist activity at recombinant human 5HT6 receptor expressed in CHO cells assessed as inhibition of 5HT-stimulated cAMP accumulation after 4 hrs by luciferase reporter gene assay; assay type: functional, cell-based
# Outline: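 Functional antagonism measured in a non-radioactive CHO cell-based assay as inhibition of 5-HT-stimulated cAMP accumulation. IC50 was derived from this inhibition, and Kb values were determined in the same cell-based format. IC50 and Kb are each the mean of two experiments.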
# [20] = biological target: T2, 5-hydroxytryptamine receptor 6; assay: Displacement of [3H]-LSD from cloned human 5HT6 receptor expressed in HEK293 cells; assay type: cell-based
# Outline: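 Human recombinant 5-HT6 receptor expressed in HEK293 cells. Radioligand [3H]-LSD (60–80 Ci/mmol) at 1.5 nM final. Methiothepin mesylate defined non-specific binding and served as reference. Ki values are the average of duplicate determinations, run under a contract lab's standard protocol.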
# [21] = biological target: T3, Alpha-1B adrenergic receptor (Homo sapiens) (UniProt P35368); assay: Inhibition of adrenergic alpha1B receptor at 1 uM by radioligand displacement assay; outline: as §3
# T3 sequence (whole entry): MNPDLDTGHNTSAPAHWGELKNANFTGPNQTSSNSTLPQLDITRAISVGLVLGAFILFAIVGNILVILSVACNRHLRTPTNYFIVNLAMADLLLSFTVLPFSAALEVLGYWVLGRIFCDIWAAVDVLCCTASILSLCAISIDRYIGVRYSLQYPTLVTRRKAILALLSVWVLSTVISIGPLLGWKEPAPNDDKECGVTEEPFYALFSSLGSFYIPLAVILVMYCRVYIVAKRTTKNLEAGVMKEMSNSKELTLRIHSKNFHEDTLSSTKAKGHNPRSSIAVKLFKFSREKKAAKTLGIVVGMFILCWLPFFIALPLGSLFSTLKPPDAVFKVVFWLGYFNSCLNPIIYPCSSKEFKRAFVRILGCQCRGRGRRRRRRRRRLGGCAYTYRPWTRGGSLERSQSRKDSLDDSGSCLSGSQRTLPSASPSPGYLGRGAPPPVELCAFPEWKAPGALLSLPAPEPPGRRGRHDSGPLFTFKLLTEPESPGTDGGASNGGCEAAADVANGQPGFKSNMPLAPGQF
# [22] = Half life in Wistar rat at 10 mg/kg, po; assay type: ADME, organism-based; design: dose 10 mg/kg, route oral; conditions: in vivo; outline: as §1
# Rattus norvegicus = assay: Cognitive enhancing effect in Wistar rat assessed as reversal of time delay-induced memory deficit at 10 mg/kg, po after 60 mins by object recognition test; assay type: functional, organism-based; design: dose 10 mg/kg
# Outline: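 Object recognition task in rats. Drug or vehicle (PEG 400 50% v/v, 1 mL/kg) was given orally 60 min before testing, at 10 mg/kg. n = 6–9 per group.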
# [23] = Ratio of drug level in brain to plasma at steady state in Wistar rat at 10 mg/kg, po after 1 hr; assay type: ADME, organism-based; design: dose 10 mg/kg, route oral; conditions: read-out: BPR
SMILES,AUC(0-t) [1] [ng·h/mL],bioavailability [2] [%],Tmax [3] [h],Cmax [4] [ng/mL],clearance [5] [mL/min/kg],Vd [6] [L/kg],half-life [7] [h],"metabolised at 0.5 h, 2.5 µM [8] [%]","metabolised at 0.5 h, 2.5 µM [9] [%]",IC50 (Cytochrome P450 2D6) [nM],inhibition at 1 µM (hERG (KCNH2)) [%],inhibition [10] [%],inhibition [11] [%],inhibition [12] [%],inhibition [13] [%],inhibition [14] [%],inhibition [15] [%],inhibition [16] [%],inhibition [17] [%],inhibition [21] [%],other results
CN1CCN(Cc2cccc3c2ccn3S(=O)(=O)c2ccccc2)CC1,23,2,1.08,7.6,152,19.4,1.53,100,47,16800,21.1,2.85,10.1,10.2,22.6,3.92,7.26,6.73,10.9,0.99,IC50 (Cytochrome P450 3A4): 30500 nM; Imax [18]: 99%; IC50 [19]: 234 nM; Kb [19]: 1.02 nM; Ki [20]: 3.24 nM
CN1CCN(Cc2cccc3c2ccn3S(=O)(=O)c2ccccc2Br)CC1,217,29,1.83,60,220,32.6,1.76,100,90,19500,15.8,4.62,9.48,10.8,27.8,3.66,11.1,18.8,24,2.26,half-life [22]: 3.17 h; Activity (Rattus norvegicus): Active; Kp at 1 h [23]: 20.3; Imax [18]: 100%; IC50 [19]: 135 nM; Kb [19]: 0.59 nM
CN1CCN(Cc2cccc3c2c(Cl)cn3S(=O)(=O)c2cccc(Cl)c2)CC1,–,–,–,–,–,–,–,–,–,–,20.2,1.51,9.33,13.5,28.5,20.4,12.9,19.9,17.7,0.78,–
CN1CCN(Cc2cccc3c2c(Br)cn3S(=O)(=O)c2ccccc2)CC1,–,–,–,–,–,–,–,–,–,–,23,5.27,2.38,6.78,35.7,3.53,5.01,8.93,19.3,2.17,–
O=S(=O)(c1ccccc1Br)n1ccc2c(CN3CCNCC3)cccc21,–,–,–,–,–,–,–,–,–,–,24.5,8.47,9.82,6.28,8.31,5.23,12.8,18,18.7,1.13,Ki [20]: 2.82 nM
